Reference: paper PMC3911823 (The FEBS journal, 2011)
Where a chain is given by its changes, count along the chain named.

Experiments:
[1] = biological target: T1, P450 2B4 E474Q (Oryctolagus cuniculus, UniProt P00178, E474Q); experiment: Inhibition of 7-EFC O-deethylation by imidazole inhibitors; assay type: biochemical, rabbit (Oryctolagus cuniculus)
T1 sequence (P00178 with tags, fused parts or gaps E474Q limits assumed): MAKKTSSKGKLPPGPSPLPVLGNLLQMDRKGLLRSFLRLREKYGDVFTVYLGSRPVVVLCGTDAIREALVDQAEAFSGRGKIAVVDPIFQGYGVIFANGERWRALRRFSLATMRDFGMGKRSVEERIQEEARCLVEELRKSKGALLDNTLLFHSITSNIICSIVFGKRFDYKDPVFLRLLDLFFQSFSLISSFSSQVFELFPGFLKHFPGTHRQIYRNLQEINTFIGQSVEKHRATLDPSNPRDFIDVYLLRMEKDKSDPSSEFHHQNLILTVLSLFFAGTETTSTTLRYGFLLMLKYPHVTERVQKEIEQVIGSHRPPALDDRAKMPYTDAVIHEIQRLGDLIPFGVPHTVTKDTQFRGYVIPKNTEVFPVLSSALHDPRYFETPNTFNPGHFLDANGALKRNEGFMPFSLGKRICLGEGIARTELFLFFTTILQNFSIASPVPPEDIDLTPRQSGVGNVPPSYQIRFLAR

[2] = biological target: T2, P450 2B4 H172Q (Oryctolagus cuniculus, UniProt P00178, H172Q); experiment: as above; assay type: biochemical, rabbit (Oryctolagus cuniculus)
T2 sequence (P00178 with tags, fused parts or gaps H172Q limits assumed): T1 sequence (P00178 with tags, fused parts or gaps E474Q limits assumed) with H153Q, Q455E

[3] = biological target: T3, P450 2B4 wild type (Oryctolagus cuniculus, UniProt P00178); experiment: as above; assay type: biochemical, rabbit (Oryctolagus cuniculus)
T3 sequence (P00178 with tags, fused parts or gaps limits assumed): T1 sequence (P00178 with tags, fused parts or gaps E474Q limits assumed) with Q455E

[4] = biological target: T4, P450 2B4 H172F (Oryctolagus cuniculus, UniProt P00178, H172F); experiment: Spectral binding titration of imidazole ligands; set-up: species or system rabbit (Oryctolagus cuniculus); conditions: 2B4 H172F versus wild type
T4 sequence (P00178 with tags, fused parts or gaps H172F limits assumed): T1 sequence (P00178 with tags, fused parts or gaps E474Q limits assumed) with H153F, Q455E
Method in brief: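 Protein was the His-tagged 2B4dH construct (single mutants or wild type), expressed in TOPP3 cells and Ni-NTA purified. Spectra 350–700 nm recorded after serial 5 μl additions of 100 μM 4-CPI or bifonazole. Ks came from a tight-binding equation fit, and the 4-CPI/bifonazole Ks ratio was calculated.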

[5] = biological target: T3, P450 2B4 wild type; assay type: biochemical, rabbit (Oryctolagus cuniculus); conditions: 2B4 WT
[6] = biological target: T1, P450 2B4 E474Q; assay type: biochemical, rabbit (Oryctolagus cuniculus)

IC50 [1] [µM] | Ratio 4-CPI IC50/Bifonazole IC50 ([1]; 2B4 E474Q, 50 μM 7-EFC as substrate) | IC50 [2] [µM] | Ratio 4-CPI IC50/Bifonazole IC50 ([2]; 2B4 H172Q, 50 μM 7-EFC as substrate) | IC50 [3] [µM] | Ratio 4-CPI IC50/Bifonazole IC50 ([3]; 2B4 WT, 50 μM 7-EFC as substrate) | change in the ratio of 4-CPI Ks to bifonazole Ks [4] | kcat/S50 [5] | S50 ([5]; Hill equation) [µM] | kcat ([5]; substrate O-dealkylation) [s⁻¹] | decrease (change) in kcat versus wild type [6] | kcat [6] [s⁻¹] | kcat/S50 [6] | S50 ([6]; Hill equation) [µM] | SMILES
0.5 | 0.62 | 0.22 | 0.29 | 0.04 | 0.04 | greater than 9 fold | – | – | – | – | – | – | – | Clc1ccc(-c2c[nH]cn2)cc1 [4-CPI, 4-(4-chlorophenyl)imidazole]
– | – | – | – | – | – | – | 3.3 | 2.3 ± 0.5 | 0.127 ± 0.005 | ~ 4.5 fold | 0.0283 ± 0.005 | 0.35 | 4.8 ± 0.5 | O=c1ccc2nc3ccc(OCc4ccccc4)cc3oc-2c1 [7-BR, 7-benzyloxyresorufin]
